Measurements as given in ChEMBL document CHEMBL4321838, “Drug Design Targeting T-Cell Factor-Driven Epithelial-Mesenchymal Transition as a Therapeutic Strategy for Colorectal Cancer” (J Med Chem, 2019).
Values after ≈ are worked out from the molar mass of the structure shown. Active and inactive are the calls of the source.

Key:
[1] = Aqueous solubility of compound in PBS at 1 mg after 18 hrs by UV based analysis; type: physicochemical
Outline: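 Undissolved material removed by centrifugation at 5,000g for 45 min. UV absorption compared with a fully saturated 1-propanol solution; solubility derived by linear regression.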

[2] = Drug metabolism in CD-1 mouse active microsomes assessed as CYP450-mediated oxidative phase 1 metabolite formation measured within 30 mins by LC-MS/MS analysis; type: ADME; settings: 0.5 h
[3] = target: T1, DNA topoisomerase 2-alpha (Homo sapiens, UniProt P11388); assay: Inhibition of topoisomerase 2alpha dependent TCF transcription in human SW620 organoids transduced with TOPflash luminescent reporter at 10 uM after 72 hrs by luciferase based TOPFlash reporter gene assay
T1 sequence (P11388 whole entry): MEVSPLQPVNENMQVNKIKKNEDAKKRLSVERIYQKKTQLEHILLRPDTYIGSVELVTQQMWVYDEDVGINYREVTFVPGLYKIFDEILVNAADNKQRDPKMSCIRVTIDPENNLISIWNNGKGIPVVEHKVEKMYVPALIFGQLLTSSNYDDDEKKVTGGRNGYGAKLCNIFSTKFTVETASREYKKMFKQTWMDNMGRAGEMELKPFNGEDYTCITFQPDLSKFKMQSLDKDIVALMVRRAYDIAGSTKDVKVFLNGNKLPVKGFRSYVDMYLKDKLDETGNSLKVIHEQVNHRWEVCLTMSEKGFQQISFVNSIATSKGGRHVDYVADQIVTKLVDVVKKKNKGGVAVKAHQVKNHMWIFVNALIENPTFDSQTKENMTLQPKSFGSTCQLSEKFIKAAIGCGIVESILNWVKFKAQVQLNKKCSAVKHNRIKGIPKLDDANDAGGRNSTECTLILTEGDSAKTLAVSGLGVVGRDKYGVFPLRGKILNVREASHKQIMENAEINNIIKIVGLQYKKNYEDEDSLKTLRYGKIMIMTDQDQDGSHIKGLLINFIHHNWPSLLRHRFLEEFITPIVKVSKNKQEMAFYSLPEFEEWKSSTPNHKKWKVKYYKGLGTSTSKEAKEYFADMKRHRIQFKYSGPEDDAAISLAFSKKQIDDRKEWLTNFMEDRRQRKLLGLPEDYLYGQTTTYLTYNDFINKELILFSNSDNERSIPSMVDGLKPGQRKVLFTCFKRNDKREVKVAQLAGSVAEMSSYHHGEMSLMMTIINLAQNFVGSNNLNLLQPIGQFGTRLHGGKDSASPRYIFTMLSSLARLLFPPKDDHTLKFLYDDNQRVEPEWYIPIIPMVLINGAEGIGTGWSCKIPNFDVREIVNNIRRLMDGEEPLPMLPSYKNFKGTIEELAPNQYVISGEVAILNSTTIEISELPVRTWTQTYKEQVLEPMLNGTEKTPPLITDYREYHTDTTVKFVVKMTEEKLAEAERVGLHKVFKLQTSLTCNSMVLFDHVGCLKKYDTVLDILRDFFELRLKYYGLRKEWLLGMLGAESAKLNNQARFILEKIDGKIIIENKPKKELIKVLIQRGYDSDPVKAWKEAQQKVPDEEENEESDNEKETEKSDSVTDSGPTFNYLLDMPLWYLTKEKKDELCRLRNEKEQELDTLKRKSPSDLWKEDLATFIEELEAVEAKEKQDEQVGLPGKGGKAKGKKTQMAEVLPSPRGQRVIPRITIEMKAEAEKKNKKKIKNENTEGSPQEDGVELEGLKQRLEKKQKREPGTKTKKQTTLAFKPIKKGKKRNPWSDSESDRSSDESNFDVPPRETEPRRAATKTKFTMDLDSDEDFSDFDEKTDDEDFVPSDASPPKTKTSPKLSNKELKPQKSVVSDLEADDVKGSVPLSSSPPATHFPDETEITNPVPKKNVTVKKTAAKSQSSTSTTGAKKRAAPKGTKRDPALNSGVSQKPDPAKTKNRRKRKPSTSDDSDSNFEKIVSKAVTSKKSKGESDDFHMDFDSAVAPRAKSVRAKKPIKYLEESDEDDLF

[4] = Metabolic stability in CD-1 mouse inactive microsomes incubated for 1 hr by LC-MS/MS analysis; type: ADME, Microsome
[5] = target: T1, DNA topoisomerase 2-alpha; assay: Inhibition of topoisomerase 2alpha in human SW620 organoids transfected with VimPro-GFP reporter assessed as reversion of epithelial-mesenchymal transition by measuring reduction in vimentin expression at 10 uM after 72 hrs by Hoechst 33342 staining based GFP reporter gene assay
Outline: (§1)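 SW620 cells stably carrying VimPro-GFP or EcadPro-mCherry (puromycin selected) grown as organoids and dosed 72 h. Stained with 16 μM Hoechst 33342 for 1 h and imaged as 15 z-layers, 26.5 μm apart. Nuclei segmented and GFP- or mCherry-positive cells counted above background thresholds. Percent positive cells normalised to DMSO.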

[6] = target: T1, DNA topoisomerase 2-alpha; assay: Inhibition of topoisomerase 2alpha in human SW620 organoids transfected with EcadPro-RFP reporter assessed as reversion of epithelial-mesenchymal transition by measuring increase in E-cadherin expression up to 40 uM after 72 hrs by Hoechst 33342 staining based mCherryRFP reporter gene assay; outline: as §1
[7] = target: T1, DNA topoisomerase 2-alpha; assay: Inhibition of topoisomerase 2alpha in human SW620 organoids transfected with EcadPro-RFP reporter assessed as reversion of epithelial-mesenchymal transition by measuring increase in E-cadherin expression at 10 uM after 72 hrs by Hoechst 33342 staining based mCherryRFP reporter gene assay; outline: as §1
[8] = target: T1, DNA topoisomerase 2-alpha; assay: Poison activity at topoisomerase 2alpha in human SW620 cells assessed as induction of DNA double stranded break by measuring gamma H2AX phosphorylation up to 40 uM after 6 hrs by Hoechst-33342 staining based immunofluorescence assay; type: cell-based
Outline: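 SW620 monolayers, 20,000 cells per well, treated with compound for 6 or 24 h. Fixed in 4% paraformaldehyde, then permeabilised and blocked. Stained with γ-H2AX antibody overnight at 4 °C, FITC secondary antibody, and Hoechst 33342, then imaged at 20x.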

[9] = Half life of terminal disposition phase in CD-1 mouse at 50 mg/kg, ip by LC-MS/MS analysis; type: ADME, organism-based; settings: in vivo, read-out: t1/2lambda (converted)
Outline: (§2)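 Female CD-1 mice, single IP injection at 50 mg/kg in 100% DMSO. Sampling from 0.25 to 24 h, three mice per time point (21 per compound). Heparinised blood was spun to plasma, mixed 1:1 with acidified acetonitrile (0.1% formic acid or 0.1% TFA depending on compound), centrifuged, then measured by LC-MS/MS.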

SW-620 [10] = assay: Cytotoxicity against human SW620 organoids assessed as cell death with loss of membrane integrity after 72 hrs by CellTox Green assay; type: functional, cell-based; settings: SW-620, 72 h
Outline: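 SW620 tumor organoids exposed 72 h to inhibitor over 0–40 μM together with CellTox Green Express (0.5X). Whole-well mean fluorescence imaged (ex 488, em 500–550 nm). Normalised to lysis buffer as 0% viability and 0.4% DMSO as 100% viability.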

SW-620 [11] = assay: Induction of early stage cell death in human SW620 organoids transfected with EcadPro-RFP reporter assessed as loss of RFP reporter activity at 40 uM at after 72 hrs by Hoechst 33342 staining based mCherryRFP reporter gene assay; settings: sw-620, 72 h
[12] = AUC(0 to t) in CD-1 mouse at 50 mg/kg, ip by LC-MS/MS analysis; type: ADME, organism-based; settings: in vivo; outline: as §2
[13] = Clearance in CD-1 mouse at 50 mg/kg, ip by LC-MS/MS analysis; type: ADME, organism-based; settings: in vivo; outline: as §2
[14] = Drug metabolism in CD-1 mouse active microsomes assessed as CYP450-mediated oxidative phase 1 metabolite formation by LC-MS/MS analysis
SW-620 [15] = assay: Induction of apoptosis in human SW620 organoids assessed as increase in cleaved caspase 3/7 level at 40 uM after 72 hrs by caspase-glo 3/7 luminescence assay relative to control; type: functional
Outline: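 SW620 cells, 2,000 per well in 384-well ultra-low attachment plates with 2% Matrigel, grown 72 h into organoids, then dosed 72 h. Caspase-Glo 3/7 reagent added 1:1 and shaken 30 min; luminescence read. Staurosporine served as positive control and 0.4% DMSO as negative control.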

Mus musculus = assay: Apparent volume of drug distribution in CD-1 mouse at 50 mg/kg, ip by LC-MS/MS analysis; type: ADME, organism-based; settings: in vivo; outline: as §2
[16] = Cmax in CD-1 mouse at 50 mg/kg, ip by LC-MS/MS analysis; type: ADME, organism-based; design: dose 50 mg/kg, route intraperitoneal; settings: in vivo; outline: as §2
SW-620 [17] = assay: Cytotoxicity against human SW620 organoids assessed as growth inhibition at 10 uM after 72 hrs by brightfield imaging of organoid volume
[18] = target: T1, DNA topoisomerase 2-alpha; assay: Inhibition of topoisomerase 2alpha in human SW620 organoids transfected with VimPro-GFP reporter assessed as reversion of epithelial-mesenchymal transition by measuring reduction in vimentin expression up to 40 uM after 72 hrs by Hoechst 33342 staining based GFP reporter gene assay; outline: as §1
[19] = target: T1, DNA topoisomerase 2-alpha; assay: Inhibition of topoisomerase 2alpha dependent TCF transcription in human SW620 organoids transduced with TOPflash luminescent reporter after 72 hrs by luciferase based TOPFlash reporter gene assay
Outline: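 SW620 cells stably carrying pCDH-TOPflash-luc grown as organoids: 5,000 cells per U-bottom well in phenol red-free RPMI with 5% FBS and 2% Matrigel, 72 h. Inhibitor then applied 72 h. One-Glo luciferase and CellTiter-Glo 3D added 1:1. Luciferase signal normalised to viability, then to DMSO controls.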

[20] = Half life in CD-1 mouse microsomes measured up to 1 hr by LC-MS analysis; type: ADME, Microsome
Outline: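 Female CD-1 mouse liver microsomes (0.5 mg/mL), substrate 1 μg/mL and 1.5 mM NADPH in 0.1 M phosphate buffer pH 7.4 at 37 °C. Samples taken from 0 to 60 min and quenched with an equal volume of acetonitrile. Parent compound remaining measured by LC-MS/MS without internal standard.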

SW-620 [21] = assay: Anticlonogenic activity against human SW620 cells assessed as loss of cancer stem cell stemness by measuring inhibition of colony formation at 10 uM incubated for 24 hrs followed by replating and measured after 7 days by clonogenic assay; type: functional, cell-based
[22] = Tmax in CD-1 mouse at 50 mg/kg, ip by LC-MS/MS analysis; type: ADME, organism-based; settings: in vivo; outline: as §2
SW-620 [23] = assay: Antiinvasive activity in human SW620 organoids transduced with NucLight-Red virus assessed as inhibition of cell invasion at 10 uM incubated for 72 hrs and measured after 72 hrs by matrigel based fluorescence analysis; type: functional
Outline: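 NucLight-Red-labelled SW620 organoids treated 72 h at 10 μM in 0.1% DMSO, then dissociated. 5,000 live cells per well seeded in 50% Matrigel in the upper chamber of a migration plate, 0.5% FBS above and 20% FBS below. Invading cells tracked by bottom-side fluorescence over days, six replicates per condition.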

[24] = target: T1, DNA topoisomerase 2-alpha; assay: Inhibition of human topoisomerase 2alpha mediated decatenation at 30 uM using kDNA as susbtrate preincubated for 20 mins followed by substrate and ATP addition and measured after 1 hr by ethidium bromide staining based gel electrophoresis method relative to control
Outline: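 Human TOP2A (3 U) preincubated 20 min at 37 °C with compound at 30 μM in 1.2% DMSO. Reaction started with 2 mM ATP and 35 ng kDNA and run 1 h at 37 °C. Products resolved on 0.8% agarose in TBE with 0.2 μg/mL ethidium bromide; decatenated bands compared with vehicle.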

## CC(=O)Nc1ccc2c(-c3cc(F)ccc3O)ccnc2c1O
[1]
  solubility thermodynamic at 18 h: 450 µg/mL (≈ 1440 µM)
[2]
  Drug metabolism: Metabolite_Detected
[3]
  inhibition: Active
[4]
  Stability: Stable
[5]
  inhibition: Active
[6]
  inhibition: Active
[7]
  inhibition: Active
[8]
  Activity: Not Active
[9]
  half-life: 118 min
SW-620 [10]
  EC50: > 30000 nM
SW-620 [11]
  Activity: Active
[12]
  AUC(0-t): 12500 ng·h/mL
[13]
  CL/F: 64.5 mL/min/kg
[14]
  Drug metabolism: Metabolite_Notdetected
SW-620 [15]
  Activity: Active
Mus musculus
  Vz: 10.9 L/kg
[16]
  Cmax: 19000 ng/mL
SW-620 [17]
  growth inhibition (GI): Active
[18]
  inhibition: Active
[19]
  IC50: 2400 nM
[20]
  t1/2: 6.72 min
SW-620 [21]
  inhibition: Active
[22]
  Tmax: 15 min
SW-620 [23]
  inhibition: Active
[24]
  inhibition: 99%
